Experimental findings from ChEMBL document CHEMBL4014332, “Multitargeted Imidazoles: Potential Therapeutic Leads for Alzheimer's and Other Neurodegenerative Diseases” (J Med Chem, 2017) are described below.

Usually inhibition stands for the share of the control response that was lost under treatment. A lower inhibition goes with a weak effect. A word on the IC50: it is the concentration at which inhibition is half-maximal. Read a high IC50 as lower potency.

Some results are limits rather than exact numbers.

Data set [1] is described as follows: Change in total alpha-tubulin levels in human QBI293 cells at 1 uM after 4 hrs by ELISA relative to control. As to conditions: qbi293, 4 h. On the technique in general: ELISA stands for enzyme-linked immunosorbent assay.
The nature of data set [2]: Drug uptake in mouse brain at 2 mg/kg, ip administered as cassette dosing after 1 hr by LC-MS/MS method. Type of data set: ADME, organism-based. As to conditions: read-out: Drug uptake. The method in brief:
(§1)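 Groups of three 2–5-month-old CD-1 or B6SJL mice, sexes kept separate, were cassette-dosed i.p. in DMSO at 2 mg/kg with two or three compounds given together. Plasma and brain homogenate levels were measured at a single time point and scaled proportionally up to 5 mg/kg. The brain/plasma ratio was derived from these, reported as mean ± SD.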

For data set [3], the species on record is Rattus norvegicus. In words: Inhibition of 5-LOX-mediated LTB4 production in arachidonic acid-stimulated RBL1 cells at 10 uM preincubated for 2 hrs followed by A23187 induction for 15 mins by LC/MS/MS analysis relative to control. The essentials:
(§2)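 RBL-1 cells grown in RPMI/10% FBS, plated 9 × 10⁵ cells/well, held 2 h at 37 °C, then given compound for 2 h (screen at 10 μM, then concentration–response in triplicate). Stimulation was 12 μM A23187 for 15 min. Supernatants were extracted with MeOH/0.01% BHT and LTB₄ quantified by UPLC-MS/MS in negative ion mode.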

The nature of data set [4]: Ratio of drug level in brain to plasma in mouse at 2 mg/kg, ip administered as cassette dosing. The class given is ADME, organism-based. The settings on record: read-out: BPR. The essentials: as §1
Data set [5] is described as follows: Inhibition of 5-LOX-mediated LTB4 production in arachidonic acid-stimulated RBL1 cells preincubated for 2 hrs followed by A23187 induction for 15 mins by LC/MS/MS analysis. The settings on record: Rattus norvegicus, RBL-1. The method in brief:
as §2

The nature of data set [6]: Plasma concentration in mouse at 2 mg/kg, ip administered as cassette dosing after 1 hr by LC-MS/MS method. Type of data set: ADME, organism-based. The method in brief: as §1
The target in data set [7] is T1, Cyclooxygenase (Rattus norvegicus, UniProt P35355+Q63921).
T1 sequence (P35355 whole entry): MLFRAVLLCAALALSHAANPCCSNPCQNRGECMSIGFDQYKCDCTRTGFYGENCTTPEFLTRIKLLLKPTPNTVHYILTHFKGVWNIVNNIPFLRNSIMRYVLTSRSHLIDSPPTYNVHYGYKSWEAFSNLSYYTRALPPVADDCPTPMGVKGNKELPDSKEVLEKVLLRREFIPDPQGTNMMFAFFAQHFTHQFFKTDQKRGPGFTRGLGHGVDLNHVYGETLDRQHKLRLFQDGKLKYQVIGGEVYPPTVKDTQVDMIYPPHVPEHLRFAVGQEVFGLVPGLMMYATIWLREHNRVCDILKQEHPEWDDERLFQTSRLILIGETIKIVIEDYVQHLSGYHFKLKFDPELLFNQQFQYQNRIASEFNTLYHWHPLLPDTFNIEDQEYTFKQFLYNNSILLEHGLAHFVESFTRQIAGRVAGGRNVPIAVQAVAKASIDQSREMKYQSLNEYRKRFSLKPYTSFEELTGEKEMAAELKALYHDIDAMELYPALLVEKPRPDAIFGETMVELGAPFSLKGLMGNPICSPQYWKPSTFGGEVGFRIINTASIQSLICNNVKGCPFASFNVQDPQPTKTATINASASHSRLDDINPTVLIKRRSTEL
T1 sequence (Q63921 whole entry): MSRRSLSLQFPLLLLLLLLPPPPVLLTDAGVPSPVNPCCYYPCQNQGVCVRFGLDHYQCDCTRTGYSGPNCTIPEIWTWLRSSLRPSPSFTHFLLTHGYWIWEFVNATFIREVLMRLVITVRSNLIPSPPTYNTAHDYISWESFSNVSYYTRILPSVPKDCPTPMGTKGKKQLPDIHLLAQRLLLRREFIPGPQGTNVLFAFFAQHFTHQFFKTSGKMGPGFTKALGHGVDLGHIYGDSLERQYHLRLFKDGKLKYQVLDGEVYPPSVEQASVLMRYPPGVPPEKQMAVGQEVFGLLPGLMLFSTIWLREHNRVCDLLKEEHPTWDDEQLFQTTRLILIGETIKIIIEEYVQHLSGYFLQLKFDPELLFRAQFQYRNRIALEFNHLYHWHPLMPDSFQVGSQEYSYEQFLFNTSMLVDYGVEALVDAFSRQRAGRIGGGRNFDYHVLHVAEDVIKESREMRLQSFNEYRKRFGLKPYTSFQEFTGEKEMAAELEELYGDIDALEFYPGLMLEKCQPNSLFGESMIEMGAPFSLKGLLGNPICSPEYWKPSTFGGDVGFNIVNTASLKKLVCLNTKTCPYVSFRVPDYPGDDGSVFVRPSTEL
The data set is described as follows: Inhibition of COX-mediated PGD2/PGE2 production in arachidonic acid-stimulated RBL1 cells preincubated for 2 hrs followed by A23187 induction for 15 mins by LC/MS/MS analysis. The method in brief:
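RBL-1 cells in RPMI/10% FBS, 9 × 10⁵ cells/well, held 2 h, then exposed to compound for 2 h at multiple concentrations in triplicate. Stimulation was 12 μM A23187 for 15 min. Eicosanoids were extracted with MeOH/0.01% BHT, and PGD₂ plus PGE₂ measured by UPLC-MS/MS (negative ion, 351 > 315).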

The nature of data set [8]: Plasma concentration in mouse at 5 mg/kg, ip administered as single dose after 1 hr by LC-MS/MS method. Type of data set: ADME, organism-based. The method in brief:
(§3)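 Groups of three CD-1 or B6SJL mice, 2–5 months old, sexes not mixed, received a single 5 mg/kg i.p. dose in DMSO. Compound was quantified in plasma and brain homogenate at a single time point, and the brain/plasma ratio was derived from these. Values are mean ± SD.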

Data set [9] can be described thus: Ratio of drug level in brain to plasma in mouse at 5 mg/kg, ip administered as single dose. Type of data set: ADME, organism-based. The settings on record: read-out: BPR. The method in brief: as §3
Data set [10] is described as follows: Drug uptake in mouse brain at 5 mg/kg, ip administered as single dose after 1 hr by LC-MS/MS method. Type of data set: ADME, organism-based. As to conditions: read-out: Drug uptake. The method in brief:
as §3

For data set [11], the species on record is Rattus norvegicus. As to conditions: at 10 nM.
The target of data set [12] is Cyclooxygenase (Rattus norvegicus) (UniProt P35355+Q63921). As to conditions: at 10 nM.
The nature of data set [13]: Change in total alpha-tubulin levels in human QBI293 cells at 10 uM after 4 hrs by ELISA relative to control. The class given is cell-based. The settings on record: qbi293, 4 h. The essentials: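 QBI-293 cells grown in DMEM/10% FBS at 37 °C, 5% CO2, plated 6 × 10⁵ cells/well, left overnight, then given vehicle or compound (1 and 10 μM) for 4 h. Cells were lysed in RIPA with protease inhibitors, 1 mM PMSF and 1 μM TSA, then spun at 100000g for 30 min. Total α-tubulin was measured by ELISA, normalized by BCA protein, expressed as fold change vs DMSO, triplicate, two-tailed unpaired t test.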

As to `Fc1ccc(F)c(-c2cnc(Cl)n2-c2ccc(Cl)cc2)c1`, in [1], the Activity entry is “Non-Toxic”. In addition, the figures for the concentration at 1 h in data set [2] and in data set [6] were 200 nM and 60 nM, respectively. The same compound registered an inhibition in data set [3] of 96%. In data set [4], the Kp was determined as 3.3. Besides, the IC50 in data set [5] was 2.5 µM; in data set [7] it was 2.2 µM.
For the compound `Fc1ccc(Br)c(F)c1-c1c(Cl)ncn1-c1ccc(Cl)cc1`, the figures for the concentration at 1 h in [8] and in data set [10] were 260 nM and 240 nM, respectively. Besides, the Activity entry in [1] was “Non-Toxic”. Besides, the inhibition in data set [3] came out at 78%. In addition, the Kp in data set [9] is 0.9. Moreover, the figures for the IC50 in data set [5] and in data set [7] were 7.8 µM and 6.5 µM, respectively.
Consider `Fc1ccc(Cl)c(F)c1-c1c(Cl)ncn1-c1ccc(Cl)cc1`, for which the concentration at 1 h in data set [8] was determined as 190 nM; in [10], 400 nM. For the same compound, the Activity entry in [1] was “Non-Toxic”. The compound also showed an inhibition in data set [3] of 63%. Also, the Kp in [9] turned out to be 2.1. Besides, the figures for the IC50 in [5] and in [7] were 9.5 µM and 2.2 µM, respectively.
In the case of `Fc1cccc(F)c1-c1c(Cl)ncn1-c1ccc(Cl)cc1`, the Activity result in data set [1] is recorded as “Non-Toxic”. For the same compound, the concentration at 1 h was found to be 700 nM in data set [2] and 400 nM in data set [6]. Further, the inhibition in data set [3] was determined as 76%. Also, the Kp in data set [4] was 1.9. For the same compound, the half-maximal inhibitory concentration (IC50) in data set [5] was 13.8 µM; in data set [7] it was 2.4 µM.
For the compound `Fc1cccc(F)c1-c1cnc(Cl)n1-c1ccc(Cl)cc1`, the results for the concentration at 1 h in [8] and in [10] were 480 nM and 900 nM, respectively. For the same compound, the Activity result in [1] is “Non-Toxic”. The compound also registered an inhibition in data set [3] of 92%. Also, the Kp in data set [9] worked out at 1.9. Further, the IC50 in data set [5] was 10.7 µM; in data set [7], 15 µM.
As for `CC(C)c1ccc2c(c1)c(SC(C)(C)C)c(CC(C)(C)C(=O)O)n2Cc1ccc(Cl)cc1`, the inhibition is 70% in [11] and under 10% in [12].
Turning to `COc1ccc(-n2c(-c3c(F)cc(F)cc3F)cnc2Cl)cc1`, in data set [1], the Activity entry was “Non-Toxic”. For the same compound, the concentration at 1 h in [2] and in data set [6] was 210 nM throughout. The compound also gave an inhibition in [3] of 75%. Also, in data set [4], the Kp was 0.9. Moreover, the IC50 was 20.8 µM in data set [5] and 9.8 µM in [7].
For `Cc1ncn(-c2ccc(Cl)cc2)c1-c1c(F)ccc(F)c1F`, the concentration at 1 h in data set [2] is 400 nM; in data set [6], 200 nM. The same compound gave an inhibition in data set [3] of 74%. For the same compound, the Kp in data set [4] was 1.9. The concentration for half-maximal inhibition (IC50) in data set [5] was found to be 23.7 µM; in [7] it was 4.7 µM. In addition, in [13], the “fold change (FC)” value amounted to 1.2.
In the case of `Cc1cc(F)c(-c2c(Cl)ncn2-c2ccc(Cl)cc2)c(F)c1`, the Activity entry in [1] is on record as “Non-Toxic”. For the same compound, the results for the concentration at 1 h in data set [2] and in data set [6] were 300 nM and 110 nM, respectively. For the same compound, in data set [3], the inhibition worked out at 75%. In addition, the Kp in data set [4] was 2.5. Moreover, the IC50 in data set [5] worked out at 11.7 µM; in [7] it was 1.8 µM.
On to `Fc1cc(-n2cnc(Cl)c2-c2c(F)ccc(F)c2F)ccc1Cl`, for which the concentration at 1 h in [8] turned out to be 240 nM; in [10], 700 nM. The Activity result in data set [1] is recorded as “Non-Toxic”. The same compound registered an inhibition in [3] of 66%. In data set [9], the Kp was 3. Moreover, the IC50 in data set [5] worked out at 6 µM; in data set [7], 4.6 µM.
Turning to `Cc1ncn(-c2ccc(Cl)cc2)c1-c1c(F)ccc(Cl)c1F`, in [1], the Activity result is given as “Non-Toxic”. In addition, the concentration at 1 h stood at 600 nM in data set [2] and 500 nM in data set [6]. Besides, the inhibition in data set [3] came out at 71%. The Kp in data set [4] amounted to 1.4. Moreover, the values for the IC50 in [5] and in data set [7] were 13.4 µM and 12.1 µM, respectively.
As to `Fc1ccc(F)c(-c2c(Cl)ncn2-c2ccc(Cl)cc2)c1F`, the concentration at 1 h is 300 nM in [8] and 700 nM in [10]. In addition, the Activity result in data set [1] was “Non-Toxic”. In addition, the inhibition in [3] was 69%. The Kp in [9] was determined as 2.8. In addition, the IC50 stood at 2.4 µM in data set [5] and 2.9 µM in data set [7].
On to `Clc1ccc(-n2cnc(Cl)c2-c2ccccc2)cc1`, for which, in data set [1], the Activity result is “Non-Toxic”. Moreover, the values for the concentration at 1 h in data set [2] and in data set [6] were 200 nM and 80 nM, respectively. The inhibition in [3] was 71%. In addition, the Kp in data set [4] is 2.4. Besides, the results for the IC50 in [5] and in [7] were 12.5 µM and 1 µM, respectively.
